Published values pooled from the literature.
Each line is one published result; the experiments were not run side by side.
Target: Receptor-interacting serine/threonine-protein kinase 4 (RIPK4, Homo sapiens, UniProt P57078)
One construct used (P57078 1-832): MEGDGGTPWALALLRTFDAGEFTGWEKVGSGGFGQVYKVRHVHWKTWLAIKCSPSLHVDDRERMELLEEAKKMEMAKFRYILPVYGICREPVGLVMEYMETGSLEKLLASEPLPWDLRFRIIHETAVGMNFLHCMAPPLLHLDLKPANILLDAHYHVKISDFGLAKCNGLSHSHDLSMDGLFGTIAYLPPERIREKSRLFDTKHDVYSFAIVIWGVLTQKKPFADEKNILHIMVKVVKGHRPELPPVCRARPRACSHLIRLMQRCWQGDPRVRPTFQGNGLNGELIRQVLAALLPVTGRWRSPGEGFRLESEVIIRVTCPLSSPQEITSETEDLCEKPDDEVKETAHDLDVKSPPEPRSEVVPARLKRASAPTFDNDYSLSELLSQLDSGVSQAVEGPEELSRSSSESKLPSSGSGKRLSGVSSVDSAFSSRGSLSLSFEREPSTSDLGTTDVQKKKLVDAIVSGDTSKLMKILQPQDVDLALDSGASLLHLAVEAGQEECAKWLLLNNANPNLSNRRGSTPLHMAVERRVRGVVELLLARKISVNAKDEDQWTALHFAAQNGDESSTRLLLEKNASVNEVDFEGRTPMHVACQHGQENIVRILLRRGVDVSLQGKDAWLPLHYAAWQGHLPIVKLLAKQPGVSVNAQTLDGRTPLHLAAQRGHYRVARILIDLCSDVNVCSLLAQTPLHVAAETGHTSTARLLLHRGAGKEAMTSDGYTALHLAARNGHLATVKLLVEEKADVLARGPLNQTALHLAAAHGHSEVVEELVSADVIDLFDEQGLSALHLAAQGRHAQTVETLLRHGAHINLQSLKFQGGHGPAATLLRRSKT

COc1cnc(Nc2cccc(S(N)(=O)=O)c2)nc1N1CCN(c2ccccc2)CC1
remaining binding (binding; competition with immobilised ligand; 1 µM): 86%

O=C(c1ccc(Nc2nccc(-c3cc4ccccc4s3)n2)cc1)N1CCC(N2CCCC2)CC1
remaining binding (binding; competition with immobilised ligand; 1 µM): 30%

CS(=O)(=O)N1CCCC(NC(=O)[C@H](CCC2CCCCC2)NC(=O)c2ccc(CNC(=O)c3cnc4ccccn34)cc2)C1 (stereo partly drawn)
remaining binding (cell-free assay; competition with immobilised ligand; 0.1 µM): 92%

c1cnn2ncc(-c3ccnc(N4CCC45COC5)n3)c2c1
remaining binding (binding; 1 µM): 52%

O=C(c1ccc(Nc2ncc(Cl)c(-c3ccc(Cl)s3)n2)cc1)N1CCC(N2CCCC2)CC1
remaining binding (binding; competition with immobilised ligand; 1 µM): 8%

CC(=O)c1c(NS(C)(=O)=O)c2cc(-c3ccc(Cl)cc3)c(-c3ccc(Cl)cc3Cl)nc2n(C)c1=O
remaining binding (cell-free assay; competition with immobilised ligand; 1 µM): 61%

O=C(Nc1c[nH]nc1C(=O)NC1CCNCC1)c1cc(F)cc(F)c1
remaining binding (binding; competition with immobilised ligand; 1 µM): 100%

CN(C)c1nccc(-c2cnc3ncccn23)n1
remaining binding (binding; 1 µM): 71%

c1cncc(-c2cccc(Nc3nccc(NC4CCCCC4)n3)c2)c1
remaining binding (binding; competition with immobilised ligand; 10 µM): 53%

CN(c1nccc(-c2cnn3ncccc23)n1)C1CC1
remaining binding (binding; 1 µM): 100%

COc1ccc2c(c1)O[C@H](c1ccc(OC)c(OC)c1)C[C@@H]2NC(=O)C1(c2ccc3c(c2)OC(F)(F)O3)CC1
remaining binding (cell-free assay; competition with immobilised ligand; 1 µM): 75%

Cc1cnn2ncc(-c3ccnc(N(C)C)n3)c2c1
remaining binding (binding; 1 µM): 80%

C=CC(=O)N1CCC(C(=O)NCC(=O)N2CCN(c3nc(-c4cnc(N)nc4C(F)F)nc(N4CCOCC4)n3)CC2)CC1
remaining binding (binding; competition with immobilised ligand; 1 µM): 76%

CCN1CCN(Cc2ccc(C(=O)Nc3ccc(C)c(Oc4ccc5c(c4)CC(=O)N5)c3)cc2C(F)(F)F)CC1
remaining binding (binding; competition with immobilised ligand; 1 µM): 100%

C[C@H]1CCN(c2nccc(-c3cnn4ncccc34)n2)C1
remaining binding (binding; 1 µM): 81%

CN1CCN(c2cnc3c(C4CCN(C(=O)c5ccc(OC(F)(F)F)cc5N)CC4)ncnc3c2)CC1
remaining binding (cell-free assay; competition with immobilised ligand; 1 µM): 100%

CNC(=O)[C@@H]1CC[C@@H](n2c(-c3ccc4cnccc4c3)nc3ccc(C(=O)NCc4cccc(C(N)=O)c4)cc32)C1
remaining binding (binding; competition with immobilised ligand; 1 µM): 65%

Cc1c(NC(=O)c2cc(C(N)=O)nc3cc(F)ccc23)c(C(F)(F)F)nn1Cc1ccc(C#N)cc1
remaining binding (cell-free assay; competition with immobilised ligand; 1 µM): 92%

N[C@@H]1CCN(c2nccc(-c3cnn4ncccc34)n2)C1
remaining binding (binding; 1 µM): 100%

CC1=C(C#N)[C@@H](c2ccc3[nH]nc(C)c3c2)C(C#N)=C(c2ccc(Cl)cc2)N1
remaining binding (cell-free assay; competition with immobilised ligand; 1 µM): 71.8%

O=C(NCCCN1CCOCC1)c1ccc(Nc2nccc(-c3cc4ccccc4s3)n2)cc1
remaining binding (binding; competition with immobilised ligand; 1 µM): 47%
